The test system of assay [1] is CCRF-CEM. As to the kind of experiment: Cytotoxicity against human CCRF-CEM cells assessed as cell viability after 72 hrs by MTS assay. Type of assay: functional, cell-based. In outline: (§1)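 Cells seeded at 10,000 per well in 96-well plates; leukemia/lymphoma lines in RPMI, Hs27 fibroblasts in DMEM, both with 10% heat-inactivated FBS, penicillin and streptomycin, 37 °C, 5% CO2. Exposed to doubling concentrations from 1.56 to 100 µM for 72 h, then MTS added for 4 h. Absorbance read at 490 nm, reference 650 nm, cell-free background subtracted. Viability expressed relative to 1% DMSO solvent control. Eight replicates. IC50 is the concentration giving 50% inhibition of formazan conversion versus untreated cells.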
(Formazan colour is commonly taken as a measure of viable cells.)

The test system of assay [2] is Ramos. As to the kind of experiment: Cytotoxicity against human Ramos cells assessed as cell viability after 72 hrs by MTS assay. Type of assay: functional, cell-based. In outline:
as §1

Assay [3] concerns Jurkat. As to the kind of experiment: Cytotoxicity against human Jurkat cells assessed as cell viability after 72 hrs by MTS assay. Type of assay: functional, cell-based. In outline:
as §1

A short description of assay [4]: Cytotoxicity against human NALM6 cells assessed as cell viability after 72 hrs by MTS assay. Type of assay: functional, cell-based. The following applies: NALM-6, 72 h. In outline:
as §1

Assay [5] relates to HS27. As to the kind of experiment: Cytotoxicity against human HS27 cells assessed as cell viability after 72 hrs by MTS assay. The following applies: HS27, 72 h. Type of assay: cell-based. In outline: as §1
The subject of assay [6] is CCRF-CEM. As to the kind of experiment: Induction of apoptosis in human CCRF-CEM cells assessed as early apoptotic cells at 10 uM after 72 hrs by measuring phosphatidylserine translocation using annexin V-FITC/propidium iodide staining-based flow cytometric analysis (reference value: 0.8%). Type of assay: functional.
Assay [7] deals with CCRF-CEM. As to the kind of experiment: Cytotoxicity against human CCRF-CEM cells assessed as intact mitochondrial membrane potential at 10 uM after 6 hrs by JC-1 red/green staining-based flow cytometry analysis (reference value: 96.7%). Type of assay: functional. Background: In flow cytometry, cells or beads pass a laser one at a time.
Assay [8] deals with CCRF-CEM. As to the kind of experiment: Cytotoxicity against human CCRF-CEM cells assessed as intact mitochondrial membrane potential at 10 uM after 8 hrs by JC-1 red/green staining-based flow cytometry analysis (reference value: 96.7%). The format is functional.
In assay [9] the test system is CCRF-CEM. As to the kind of experiment: Induction of apoptosis in human CCRF-CEM cells assessed as late apoptotic cells at 10 uM after 72 hrs by measuring phosphatidylserine translocation using annexin V-FITC/propidium iodide staining-based flow cytometric analysis (reference value: 0.1%). Type of assay: functional.
The test system of assay [10] is CCRF-CEM. As to the kind of experiment: Cytotoxicity against human CCRF-CEM cells assessed as mitochondrial membrane depolarization at 10 uM by JC-1 red/green staining-based flow cytometry analysis. The following applies: TDE = time-dependent effect. The format is functional, cell-based.
In assay [11] the test system is CCRF-CEM. As to the kind of experiment: Induction of apoptosis in human CCRF-CEM cells assessed as viable cells at 10 uM after 72 hrs by measuring phosphatidylserine translocation using annexin V-FITC/propidium iodide staining-based flow cytometric analysis (reference value: 98.7%). The format is functional. The following applies: read-out: Activity.
Assay [12] deals with CCRF-CEM. As to the kind of experiment: Induction of apoptosis in human CCRF-CEM cells using fluorogenic substrate assessed as caspase 3 activation at 1 uM after 8 hrs by measuring viable cells using flow cytometric analysis (reference value: 96.1%).
The test system of assay [13] is CCRF-CEM. As to the kind of experiment: Induction of apoptosis in human CCRF-CEM cells assessed as caspase 3 activation at 10 uM after 8 hrs by measuring necrotic cells using flow cytometric analysis relative to control. The format is functional.
The test system of assay [14] is CCRF-CEM. As to the kind of experiment: Induction of apoptosis in human CCRF-CEM cells using fluorogenic substrate assessed as caspase 3 activation at 10 uM after 8 hrs by measuring early apoptotic cells using flow cytometric analysis (reference value: 3.9%). The format is functional.
Assay [15] has as its system CCRF-CEM. As to the kind of experiment: Cytotoxicity against human CCRF-CEM cells assessed as mitochondrial membrane depolarization at 10 uM after 6 hrs by JC-1 red/green staining-based flow cytometry analysis (reference value: 3.3%). The format is functional.
Assay [16] has as its system CCRF-CEM. As to the kind of experiment: Induction of apoptosis in human CCRF-CEM cells assessed as necrotic cells at 10 uM after 72 hrs by measuring phosphatidylserine translocation using annexin V-FITC/propidium iodide staining-based flow cytometric analysis (reference value: 0.4%). Type of assay: functional.
The subject of assay [17] is CCRF-CEM. As to the kind of experiment: Induction of apoptosis in human CCRF-CEM cells assessed as caspase 3 activation at 10 uM after 8 hrs by measuring late apoptotic cells using flow cytometric analysis relative to control. The format is functional.
Assay [18] deals with CCRF-CEM. As to the kind of experiment: Cytotoxicity against human CCRF-CEM cells assessed as mitochondrial membrane depolarization at 10 uM after 8 hrs by JC-1 red/green staining-based flow cytometry analysis (reference value: 3.3%). The format is functional.
In assay [19] the test system is CCRF-CEM. As to the kind of experiment: Induction of apoptosis in human CCRF-CEM cells assessed as late apoptotic cells at 50 uM after 72 hrs by measuring phosphatidylserine translocation using annexin V-FITC/propidium iodide staining-based flow cytometric analysis (reference value: 0.1%). The format is functional.
The subject of assay [20] is CCRF-CEM. As to the kind of experiment: Induction of apoptosis in human CCRF-CEM cells assessed as necrotic cells at 50 uM after 72 hrs by measuring phosphatidylserine translocation using annexin V-FITC/propidium iodide staining-based flow cytometric analysis (reference value: 0.4%). Type of assay: functional.
For assay [21], the system named is CCRF-CEM. As to the kind of experiment: Induction of apoptosis in human CCRF-CEM cells assessed as viable cells at 50 uM after 72 hrs by measuring phosphatidylserine translocation using annexin V-FITC/propidium iodide staining-based flow cytometric analysis (reference value: 98.7%). The format is functional. The following applies: read-out: Activity.
The test system of assay [22] is CCRF-CEM. As to the kind of experiment: Induction of apoptosis in human CCRF-CEM cells assessed as early apoptotic cells at 50 uM after 72 hrs by measuring phosphatidylserine translocation using annexin V-FITC/propidium iodide staining-based flow cytometric analysis (reference value: 0.8%). Type of assay: functional.
Assay [23] deals with CCRF-CEM. As to the kind of experiment: Cytotoxicity against human CCRF-CEM cells assessed as intact mitochondrial membrane potential at 50 uM after 8 hrs by JC-1 red/green staining-based flow cytometry analysis (reference value: 96.7%). The format is functional.
Assay [24] deals with CCRF-CEM. As to the kind of experiment: Induction of apoptosis in human CCRF-CEM cells using fluorogenic substrate assessed as caspase 3 activation at 50 uM after 8 hrs by measuring early apoptotic cells using flow cytometric analysis (reference value: 6.1%). The format is functional. In outline:
(§2)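 CEM cells were seeded at 50,000 per well in RPMI with 10% FBS and exposed for 8 h at 37 °C, with CCCP (50 µM) as positive control and untreated and 1% DMSO controls. Cells were labelled with NucView 488 caspase-3/7 live-cell fluorogenic substrate. Green-positive cells were counted by flow cytometry (FL1 vs FL2 dot plots), about 10,000 events per sample, in triplicate.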

Assay [25] relates to CCRF-CEM. As to the kind of experiment: Cytotoxicity against human CCRF-CEM cells assessed as mitochondrial membrane depolarization at 50 uM after 8 hrs by JC-1 red/green staining-based flow cytometry analysis (reference value: 3.3%). Type of assay: functional.
Assay [26] concerns CCRF-CEM. As to the kind of experiment: Induction of apoptosis in human CCRF-CEM cells assessed as caspase 3 activation at 50 uM after 8 hrs by measuring necrotic cells using flow cytometric analysis relative to control. The format is functional. In outline:
as §2

The subject of assay [27] is CCRF-CEM. As to the kind of experiment: Induction of apoptosis in human CCRF-CEM cells using fluorogenic substrate assessed as caspase 3 activation at 50 uM after 8 hrs by measuring late apoptotic cells using flow cytometric analysis relative to control. Type of assay: functional. In outline:
as §2

In assay [28] the test system is CCRF-CEM. As to the kind of experiment: Induction of apoptosis in human CCRF-CEM cells using fluorogenic substrate assessed as caspase 3 activation at 50 uM after 8 hrs by measuring viable cells using flow cytometric analysis (reference value: 93.9%). The format is functional. In outline:
as §2

These results are taken from ChEMBL document CHEMBL3102713, “The cytotoxic effect of 2-acylated-1,4-naphthohydroquinones on leukemia/lymphoma cells” (Bioorg Med Chem, 2014).

One may read the IC50 as the concentration that gives 50% inhibition.

For `CC(=O)c1cc(O)c2ccccc2c1O`, the concentration for half-maximal inhibition (IC50) in [1] worked out at 5.24 µM; in [2], 0.75 µM; in assay [3], 5.6 µM; in [4] it was 5.09 µM; in [5], 9.87 µM.

In the case of `Cc1ccc(C(=O)c2cc(O)c3ccccc3c2O)cc1`, the IC50 in [1] came out at 0.74 µM; in assay [2], 0.52 µM; in assay [3] it was 3.35 µM; in assay [4], 2.41 µM; in assay [5] it was 4.37 µM.

In the case of `CCCCCCCCCCCC(=O)c1cc(O)c2ccccc2c1O`, the Activity in assay [6] is 92.8%; in assay [7] it was 63.2%; in [8] it was 37.7%; in assay [9] it was 3.7%; in [10], “tde”; in assay [12], 64.8%. In addition, the Activity is 0% in assay [13]; 35.2% in assay [14]; 36.8% in assay [15]; 3% in [16]; 0% in assay [17]; 62.3% in [18]. The IC50 in assay [1] worked out at 5.99 µM; in assay [2], 0.98 µM; in [3], 6.56 µM; in assay [4], 5.8 µM; in assay [5], 43.8 µM. The viability at 10 µM in assay [11] is 0.5%.

For `O=C(c1ccccc1)c1cc(O)c2ccccc2c1O`, the IC50 in assay [1] was determined as 5.44 µM; in assay [2], 4.13 µM; in assay [3], 6.35 µM; in [4] it was 2.58 µM; in assay [5], 8.3 µM.

`C/C=C/C(=O)c1cc(O)c2ccccc2c1O`: the IC50 in assay [1] is 3.19 µM; in assay [2] it was 4.25 µM; in [3] it was 6.24 µM; in assay [4], 4.63 µM; in [5], 37.1 µM. Besides, the values for the Activity in [19], in [20] and in assay [22] were 0.4%, 19.8% and 1.3%, respectively. Also, the viability at 50 µM in assay [21] is 78.6%.

Consider `CCC(=O)c1cc(O)c2ccccc2c1O`, for which the IC50 in assay [1] stood at 3.95 µM; in assay [2], 2.49 µM; in [3], 4.54 µM; in [4], 2.02 µM; in assay [5], 18 µM.

For `N#CC(C#N)=NNc1cccc(Cl)c1` [CARBONYL CYANIDE M-CHLOROPHENYLHYDRAZONE], the Activity in [23] worked out at 0%; in [24], 32.6%; in assay [25], 100%; in [26], 0%; in assay [27], 1.1%; in assay [28] it was 66.3%.

`COc1ccc(C(=O)c2cc(O)c3ccccc3c2O)cc1`: the IC50 in [1] came to 0.01 µM; in [2] it was 0.66 µM; in assay [3] it was 2.78 µM; in [4], 0.88 µM; in assay [5], 4.97 µM.
